From ChEMBL document CHEMBL1212859, “Novel aminopeptidase N (APN/CD13) inhibitors derived from 3-phenylalanyl-N'-substituted-2,6-piperidinedione” (Bioorg Med Chem, 2010)

How the values were obtained:
[1] = molecular target: 72 kDa type IV collagenase (Homo sapiens, UniProt P08253); assay: Inhibition of MMP2 after 30 mins
Outline: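 Gelatinase A (MMP-2), synthesized substrate and inhibitor were dissolved together in 50 mmol/L sodium borate, pH 8.5, and incubated for 30 min at 37 °C. TNBS was used in the assay.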

Aminopeptidase N = molecular target: T1, Aminopeptidase N (Sus scrofa, UniProt P15145); assay: Inhibition of pig kidney microsome aminopeptidase N after 30 mins by UV-vis spectrophotometric analysis
T1 sequence (P15145 whole entry): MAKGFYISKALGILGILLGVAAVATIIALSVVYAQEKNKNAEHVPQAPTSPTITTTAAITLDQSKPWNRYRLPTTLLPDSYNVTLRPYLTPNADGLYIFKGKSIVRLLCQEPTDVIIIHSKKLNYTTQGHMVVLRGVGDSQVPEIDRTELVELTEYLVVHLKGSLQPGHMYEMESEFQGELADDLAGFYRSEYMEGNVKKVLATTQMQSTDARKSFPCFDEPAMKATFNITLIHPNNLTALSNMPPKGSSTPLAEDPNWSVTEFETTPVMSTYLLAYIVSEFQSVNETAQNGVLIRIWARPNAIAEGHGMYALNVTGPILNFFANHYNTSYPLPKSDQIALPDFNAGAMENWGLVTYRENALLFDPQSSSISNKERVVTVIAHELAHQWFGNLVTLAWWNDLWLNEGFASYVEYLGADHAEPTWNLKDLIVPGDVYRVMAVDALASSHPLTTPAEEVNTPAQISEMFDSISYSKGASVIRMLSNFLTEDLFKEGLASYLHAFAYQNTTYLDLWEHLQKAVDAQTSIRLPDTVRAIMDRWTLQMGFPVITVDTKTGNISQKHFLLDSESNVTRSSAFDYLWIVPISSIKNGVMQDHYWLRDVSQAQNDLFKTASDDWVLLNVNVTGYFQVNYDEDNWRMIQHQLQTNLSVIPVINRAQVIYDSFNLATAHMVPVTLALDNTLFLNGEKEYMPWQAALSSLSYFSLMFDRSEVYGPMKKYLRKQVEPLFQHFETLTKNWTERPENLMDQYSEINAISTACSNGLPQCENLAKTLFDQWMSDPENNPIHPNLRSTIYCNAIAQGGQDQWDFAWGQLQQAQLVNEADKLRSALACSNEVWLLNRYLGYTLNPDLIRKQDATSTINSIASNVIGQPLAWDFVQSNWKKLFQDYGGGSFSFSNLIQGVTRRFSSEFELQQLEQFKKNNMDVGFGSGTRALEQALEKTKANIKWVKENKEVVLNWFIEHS
Outline: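 Enzyme was porcine kidney microsomal aminopeptidase at 4 mg/ml final, with L-Leu-p-nitroanilide as substrate. Inhibitor solutions were made in assay buffer adjusted to pH 7.5. Inhibitors were preincubated with enzyme for 30 min at room temperature.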

MDA-MB-231 = assay: Cytotoxicity against human MDA-MB-231 cells after 72 hrs by MTT assay; type: functional, cell-based; conditions: MDA-MB-231, 72 h
Outline: (§1)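 Cells grown in RPMI1640 with 10% FBS at 37 °C under humidified 5% CO2. HL-60 cells have high APN expression and MDA-MB-231 cells have low expression. Plated at 10,000 cells/well and allowed 4 h in complete medium. Exposed for 72 h to five concentrations from 2000 down to […]. Proliferation read by MTT. Mean of three independent experiments.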

HL-60 = assay: Cytotoxicity against human HL60 cells expressing aminopeptidase N after 72 hrs by MTT assay; type: functional, cell-based; conditions: HL-60, 72 h; outline: as §1

Chain of 72 kDa type IV collagenase (P08253 whole entry): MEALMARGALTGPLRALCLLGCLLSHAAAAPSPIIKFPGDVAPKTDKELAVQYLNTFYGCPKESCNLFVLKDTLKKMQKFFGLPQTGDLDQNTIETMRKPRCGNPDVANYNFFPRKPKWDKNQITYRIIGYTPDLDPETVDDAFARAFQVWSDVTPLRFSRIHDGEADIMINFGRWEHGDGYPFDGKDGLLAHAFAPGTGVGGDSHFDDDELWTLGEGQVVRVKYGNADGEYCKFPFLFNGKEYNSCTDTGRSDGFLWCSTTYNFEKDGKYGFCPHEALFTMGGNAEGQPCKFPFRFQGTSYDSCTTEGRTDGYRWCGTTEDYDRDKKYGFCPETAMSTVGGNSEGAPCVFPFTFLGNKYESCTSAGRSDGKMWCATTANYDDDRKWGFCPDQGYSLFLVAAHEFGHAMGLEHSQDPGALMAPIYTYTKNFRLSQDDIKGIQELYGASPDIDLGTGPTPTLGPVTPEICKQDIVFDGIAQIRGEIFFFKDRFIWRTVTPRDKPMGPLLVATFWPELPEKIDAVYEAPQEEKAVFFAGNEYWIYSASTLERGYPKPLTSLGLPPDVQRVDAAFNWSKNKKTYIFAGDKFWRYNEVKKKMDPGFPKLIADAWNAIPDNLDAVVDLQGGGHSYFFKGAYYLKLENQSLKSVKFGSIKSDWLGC

SMILES	IC50 [1]	IC50 (Aminopeptidase N)	IC50 (MDA-MB-231)	IC50 (HL-60)
C[C@H](NC(=O)CN1C(=O)CC[C@H](NC(=O)[C@@H](N)Cc2ccccc2)C1=O)C(=O)OCc1ccccc1	129 µM	91.6 µM	–	–
CC(C)[C@H](NC(=O)CN1C(=O)CC[C@H](NC(=O)[C@@H](N)Cc2ccccc2)C1=O)C(=O)OCc1ccccc1	18.5 µM	30.1 µM	–	–
CC(C)C[C@H](NC(=O)CN1C(=O)CC[C@H](NC(=O)[C@@H](N)Cc2ccccc2)C1=O)C(=O)OCc1ccccc1	121 µM	30.2 µM	–	–
N[C@@H](Cc1ccccc1)C(=O)N[C@H]1CCC(=O)N(CC(=O)N[C@@H](Cc2ccccc2)C(=O)OCc2ccccc2)C1=O	12 µM	6.48 µM	10200 µM	2540 µM
N[C@@H](Cc1ccccc1)C(=O)N[C@H]1CCC(=O)N(CC(=O)N[C@@H](CCC(=O)OCc2ccccc2)C(=O)OCc2ccccc2)C1=O	272 µM	91.4 µM	–	–
N[C@@H](Cc1ccccc1)C(=O)N[C@H]1CCC(=O)N(CC(=O)NCC(=O)O)C1=O	107 µM	38.7 µM	–	–
C[C@H](NC(=O)CN1C(=O)CC[C@H](NC(=O)[C@@H](N)Cc2ccccc2)C1=O)C(=O)O	155 µM	110 µM	–	–
CC(C)[C@H](NC(=O)CN1C(=O)CC[C@H](NC(=O)[C@@H](N)Cc2ccccc2)C1=O)C(=O)O	> 1000 µM	13.3 µM	–	–
CC(C)C[C@H](NC(=O)CN1C(=O)CC[C@H](NC(=O)[C@@H](N)Cc2ccccc2)C1=O)C(=O)O	> 1000 µM	8.42 µM	14400 µM	5210 µM
N[C@@H](Cc1ccccc1)C(=O)N[C@H]1CCC(=O)N(CC(=O)N[C@@H](Cc2ccccc2)C(=O)O)C1=O	316 µM	66.4 µM	–	–
N[C@@H](Cc1ccccc1)C(=O)N[C@H]1CCC(=O)N(CC(=O)Nc2ccc(F)cc2)C1=O	122 µM	252 µM	–	–
COc1ccc(NC(=O)CN2C(=O)CC[C@H](NC(=O)[C@@H](N)Cc3ccccc3)C2=O)cc1	> 1000 µM	178 µM	–	–
Cc1ccc(NC(=O)CN2C(=O)CC[C@H](NC(=O)[C@@H](N)Cc3ccccc3)C2=O)c(C)c1	8.27 µM	5 µM	8590 µM	1970 µM
N[C@@H](Cc1ccccc1)C(=O)N[C@H]1CCC(=O)N(CC(=O)Nc2cccc(Cl)c2)C1=O	60.4 µM	6.92 µM	9480 µM	2220 µM
N[C@@H](Cc1ccccc1)C(=O)N[C@H]1CCC(=O)N(CC(=O)Nc2ccccc2F)C1=O	62.7 µM	245 µM	–	–
N[C@@H](Cc1ccccc1)C(=O)N[C@H]1CCC(=O)N(CC(=O)Nc2ccc(Br)cc2)C1=O	71.6 µM	74 µM	–	–
N[C@@H](Cc1ccccc1)C(=O)N[C@H]1CCC(=O)N(CC(=O)Nc2ccc(F)c(Cl)c2)C1=O	131 µM	170 µM	–	–
N[C@@H](Cc1ccccc1)C(=O)N[C@H]1CCC(=O)N(CC(=O)Nc2ccc(F)c(F)c2)C1=O	46.9 µM	53.4 µM	–	–
N[C@@H](Cc1ccccc1)C(=O)N[C@H]1CCC(=O)N(CC(=O)NCC(=O)OCc2ccccc2)C1=O	454 µM	13.4 µM	–	–
NC(Cc1ccccc1)C(=O)N[C@H]1CCC(=O)N(CC(=O)NCCC(=O)OCc2ccccc2)C1=O (single isomer, unassigned)	127 µM	49.7 µM	–	–
NC(Cc1ccccc1)C(=O)N[C@H]1CCC(=O)N(CC(=O)NCCC(=O)O)C1=O (single isomer, unassigned)	22.7 µM	12.8 µM	–	–
NC(Cc1ccccc1)C(=O)N[C@H]1CCC(=O)N(CC(=O)N[C@@H](CCC(=O)O)C(=O)O)C1=O (single isomer, unassigned)	> 1000 µM	12.6 µM	–	–
NC(Cc1ccccc1)C(=O)N[C@H]1CCC(=O)N(CC(=O)NCC(=O)NO)C1=O (single isomer, unassigned)	141 µM	304 µM	–	–
CC(C)C[C@H](NC(=O)[C@@H](O)[C@H](N)Cc1ccccc1)C(=O)O [UBENIMEX]	157 µM	–	8590 µM	1130 µM
